# The list is not random: actives were taken first. Their share in the collection is about 4.1%.
# T cruzi inh – blocks replication of Trypanosoma cruzi; AID 1885; actives 1.4% (n = 300,000); T. cruzi beta-gal in NIH3T3, luminescence, 90 h; inhibition, % (concentration not given with the values);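 active = mean inhibition across valid replicates above about 55%, limit read from the data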;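 also: signal also drops with host cell toxicity which is not excluded here; higher percent means less beta-gal luminescence so fewer parasites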
#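 System: Mouse NIH/3T3 fibroblasts infected with β-gal-expressing T. cruzi Tulahuen C4 | Quantity: NIH/3T3 cells, 5,000 per well | Reagent: 5000 reporter trypomastigotes per well | Dosing: Compound pinned at 50 nL/well, DMSO | Schedule: 3 h host attachment, then at least 90 h co-culture | Detection: GalScreen luminescence, 60 min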
# MEKK2 WT-MEK5 – raises or lowers MEK5 binding to wildtype human MEKK2 PB1 domain; AID 1531; binding response (% of control), % at 10 µM; Q9Y2U5; bead flow cytometry, Alexa488-MEK5 binding to MEKK2 WT; actives lie on both sides; actives 1.1% (n = 290,000); in the data active = binding response below about 67% or above about 130%
# NS3 helicase inh – inhibitors of Hepatitis C virus NS3 helicase; NS3 helicase DNA unwinding, Cy5 molecular beacon fluorescence; inhibition, % at 10.9 µM; actives 0.56% (n = 290,000);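 active = inhibition above the mean of all tested compounds plus 3 SD, set per campaign, cut at about 35% in these data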
#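 Assay system: hepatitis C virus NS3 helicase domain fragment enzyme. Also added: annealed dual-labelled DNA beacon duplex, ATP-started. Timing: 1 h reaction at 25 °C, ATP-initiated. Technique: Cy5 fluorescence at 0 and 60 min, beacon hairpin quenching. Evaluation: % inhibition of unwinding. Replication: one well per compound.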
# MEKK3 PB1 HTS – raises or lowers MEK5 binding to the human MEKK3 PB1 domain; Q99759; bead-based flow cytometry, Alexa488-MEK5 binding to MEKK3; actives lie on both sides; 0 = blocked by unlabeled MEK5, 100 = vehicle; binding response (% of control), % at 10 µM; actives 1.4% (n = 290,000); AID 1529;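 active = binding response more than 3 SD above or below the average of its plate-row segment, actives on both sides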;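 also: Alexa488 bead fluorescence after subtracting the streptavidin-only scavenger bead signal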
# Target sequence (Q99759 whole entry, looked up, the tested form may be a part): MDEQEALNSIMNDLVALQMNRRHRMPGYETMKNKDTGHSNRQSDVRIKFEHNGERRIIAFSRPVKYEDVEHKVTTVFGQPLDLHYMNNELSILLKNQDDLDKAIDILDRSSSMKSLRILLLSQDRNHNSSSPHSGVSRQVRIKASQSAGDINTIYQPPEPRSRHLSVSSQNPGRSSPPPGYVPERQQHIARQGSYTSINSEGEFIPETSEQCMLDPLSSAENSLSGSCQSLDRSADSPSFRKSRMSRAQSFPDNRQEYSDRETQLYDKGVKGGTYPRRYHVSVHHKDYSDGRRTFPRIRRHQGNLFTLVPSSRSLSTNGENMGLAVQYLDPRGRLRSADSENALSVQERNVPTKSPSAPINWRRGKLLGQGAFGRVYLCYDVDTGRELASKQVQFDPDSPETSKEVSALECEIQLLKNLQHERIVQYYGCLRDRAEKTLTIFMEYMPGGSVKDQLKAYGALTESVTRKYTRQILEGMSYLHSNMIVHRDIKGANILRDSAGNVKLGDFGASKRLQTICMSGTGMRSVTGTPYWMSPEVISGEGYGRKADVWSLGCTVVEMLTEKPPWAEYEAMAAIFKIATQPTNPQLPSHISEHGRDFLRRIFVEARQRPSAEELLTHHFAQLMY
# DNA FID counter-1 – fluorescent intercalator displacement, NS3 helicase counter-screen; DNA fluorescent intercalator displacement, fluorescence; inhibition, % at 7.9 µM; actives 0.17% (n = 290,000);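 also: higher means more ethidium bromide displaced from hairpin DNA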
# MEKK2mut PB1 HTS – signal of MEK5 binding to mutant human MEKK2 PB1 domain | percent response, % at 10 µM | bead flow cytometry, Alexa488-MEK5 binding to MEKK2 mutant | actives 0.35% (n = 290,000) | AID 1530; in the data active = percent response above about 24%, passing the limit was not always enough
# NS3 helicase cf – HCV NS3 helicase inhibition, confirmation assay. shares compounds with NS3 helicase inh. NS3 helicase DNA unwinding, Cy5 molecular beacon fluorescence. inhibition, % at 10.9 µM. actives 31% (n = 1,600). AID 1943;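 active = inhibition above the mean of all tested compounds plus 3 SD, cutoff set per campaign, cut at about 36% in these data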
# DNA FID counter-2 – displaces DNA intercalator in HCV helicase counter-screen; shares compounds with NS3 helicase inh; DNA fluorescent intercalator displacement, fluorescence; inhibition, % at 7.9 µM; actives 4% (n = 1,600); AID 1945;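 also: higher means more displacement of ethidium bromide from the DNA hairpin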
# FID counter DR – DNA intercalator displacement in dose response. IC50, µM. shares compounds with NS3 helicase inh. 120 tested, under 10 active. AID 2172. fluorescent intercalator displacement from DNA, fluorescence; call rule not given here
# Hits are given with their value; i = inactive; ? = inconclusive; nt = no result given. Rule as the data show it, unless noted: active = inhibition above about 37%; inactive = the rest.
SMILES,T cruzi inh,MEKK2 WT-MEK5,NS3 helicase inh,MEKK3 PB1 HTS,DNA FID counter-1,MEKK2mut PB1 HTS,NS3 helicase cf,DNA FID counter-2,others
COCCn1c(-c2ccc(OC)cc2)cnc1SCC(=O)Nc1cccc2ccccc12,i,i,47,i,i,i,i,i,
O=C(N/N=C/c1ccc[nH]1)c1cc2ccccc2cc1O,i,i,41,i,i,i,i,i,
CN(C)c1ccc(/C=N/NC(=O)C(O)(c2ccccc2)c2ccccc2)o1,i,i,65,i,i,i,i,i,
CCN(CC)CC(O)COCCC12CC3CC(CC(C3)C1)C2 (stereo not drawn),i,i,i,i,i,i,nt,nt,
Nc1ccc(S(=O)(=O)Nc2nc3ccccc3o2)cc1,i,i,i,i,i,i,nt,nt,
CCC1CCCCN1CCCNC(=O)c1ccc(N2CCCC2=O)cc1 (stereo not drawn),i,i,i,i,i,i,nt,nt,
CCc1ccc(NC(=O)CSc2nc3ccccc3nc2N2CCCC2)cc1,i,i,i,i,i,i,nt,nt,
O=S(=O)(NCc1cccc(C(F)(F)F)c1)NCc1ccccc1F,i,i,i,i,i,i,nt,nt,
Cc1c(O)ccc(C(=O)CN2CCN(Cc3ccc4c(c3)OCO4)CC2)c1O,i,i,84.3,i,98.2,i,i,i,
Cc1nnc(SCC2=C(C(=O)O)N3C(=O)C(NC(=O)C(C)n4nc(C(F)(F)F)cc4C)C3SC2)s1 (stereo not drawn),i,i,40,i,i,i,i,i,
CCCC(=O)NCc1nc2ccccc2n1CC(=O)c1ccccc1,i,i,i,i,i,i,nt,nt,
Cc1cccc(NC(=S)NC(=O)/C=C/c2ccco2)n1,i,i,76.9,i,i,i,i,i,
COc1ccc(-n2c(-c3ccc(Br)cc3)c[n+]3c2CCC3)cc1,i,i,i,i,i,i,nt,nt,
O=C(NCCO)Nc1ccc2nc(-c3ccco3)c(-c3ccco3)nc2c1,nt,i,57,i,i,i,67,38,
COc1ccccc1NC(=O)/C=C\c1ccco1,i,i,52.7,i,i,i,i,i,
Cc1ccc(CSC2=Nc3ccccc3C3=NC(CCC(=O)NCc4ccco4)C(=O)N23)cc1 (stereo not drawn),i,i,47,i,i,i,i,i,
O=C(CSc1nncs1)Nc1nnc(-c2ccccc2)o1,i,i,i,i,i,i,nt,nt,
Cc1cccc(NC(=O)c2ccccc2OCC(=O)N2CCCC2)c1C,i,i,40,i,i,i,i,i,
COc1ccc(N2CCOCC2)c(NC(=O)c2ccc3c(c2)OCO3)c1,i,i,i,i,i,i,nt,nt,
Cc1ccc2ncnc(NCCCN3CCOCC3)c2c1,i,i,i,i,i,i,nt,nt,
CSc1sc(-c2ccnc(SCC(=O)C(C)(C)C)n2)c2c1C(=O)CC(C)(C)C2,i,i,56.4,i,i,i,i,i,
S=C(Nc1ccc(N2CCOCC2)cc1)Nc1ccc2nc(-c3ccco3)c(-c3ccco3)nc2c1,i,nt,55,nt,i,nt,i,i,
O=C(Nc1ccccc1)c1ccc2nc(-c3ccco3)c(-c3ccco3)nc2c1,i,i,46,i,i,i,78,53,
O=C(NCc1ccccc1)C(c1cccnc1)N(C(=O)c1csnn1)c1ccccc1 (stereo not drawn),i,i,i,i,i,i,nt,nt,
Cc1ccc(Cl)cc1NC(=O)c1cc2ccccc2cc1O,i,?,i,?,i,i,nt,nt,
SMILES,T cruzi inh,MEKK2 WT-MEK5,NS3 helicase inh,MEKK3 PB1 HTS,DNA FID counter-1,MEKK2mut PB1 HTS,NS3 helicase cf,DNA FID counter-2,others
CCOC(=O)c1c(NC(=O)COC(=O)C2CC2C)sc(C)c1C (stereo not drawn),i,i,i,i,i,i,nt,nt,
CCN(CC)c1c([N+](=O)[O-])c(=O)n(C)c2ccccc12,i,i,i,i,i,i,nt,nt,
S=C(NCc1ccc(Cl)cc1)NN1CCOCC1,i,i,i,i,i,i,nt,nt,
CCCCC(CCC(=O)O)(C(=O)OCC)c1csc(Nc2ccc(OCC)cc2)n1 (stereo not drawn),i,i,85,i,i,i,58,i,
Cc1nnc(N2C(=O)C(O)=C(C(=O)c3ccco3)C2c2ccc(F)cc2)s1 (stereo not drawn),i,i,i,i,i,i,nt,nt,
CSc1ccc(C2C(C(=O)c3ccco3)=C(O)C(=O)N2c2nnc(SC)s2)cc1 (stereo not drawn),i,i,39,i,i,i,89,i,FID counter DR=i
CCOC(=O)c1sc(NC(=O)c2ccccc2)cc1C,i,i,i,i,i,i,nt,nt,
N#Cc1ccc(CSC2=NCCN2)cc1,i,i,i,i,i,i,nt,nt,
CCC(=O)N1CCc2cc(S(=O)(=O)NC(C(=O)N3CCN(c4ccc(F)cc4)CC3)C(C)C)ccc21 (stereo not drawn),i,i,i,i,i,i,nt,nt,
Cc1ccc(S(=O)(=O)NC(=O)c2cc(C)n(-c3ccccc3)c2C)cc1,i,i,i,i,i,i,nt,nt,
CCOc1ccc(OCC(=O)NCCc2nc3ccccc3[nH]2)cc1,i,i,i,i,i,i,nt,nt,
O=C(N/N=C\C=C\c1ccc([N+](=O)[O-])o1)c1cccs1,78,i,54,i,i,i,i,i,
CN1C(=O)/C(=C/c2ccc(-c3ccccc3[N+](=O)[O-])o2)SC1=Nc1ccc(Cl)c(C(=O)O)c1,i,i,i,i,i,i,nt,nt,
Cc1cc(-c2csc(NC(=O)c3cc4ccccc4o3)n2)c(C)n1C,i,i,49.6,i,i,i,i,i,
Cc1csc(-c2cnn(-c3ccccc3)c2NC(=O)c2cccc(F)c2)n1,i,i,i,i,i,i,nt,nt,
Cc1ccc(NC(=S)NC(=O)c2cncc(Br)c2)cc1Cl,i,nt,nt,nt,nt,nt,nt,nt,
Cc1ccc(N(C(=O)c2csnn2)C(C(=O)NC2CCCC2)c2ccncc2)c(C)c1 (stereo not drawn),i,i,39,i,i,i,i,i,
CC(=O)NS(=O)(=O)c1ccc(NC(=O)C(Sc2ccccc2)c2ccccc2)cc1 (stereo not drawn),i,i,i,i,i,i,nt,nt,
CCOC(=O)c1ccc(NC(=O)c2cc(C)nn2-c2ccccc2)cc1,i,i,46,i,i,i,i,i,
CC(=O)c1ccc(NC(=O)c2ccc3nc(-c4ccco4)c(-c4ccco4)nc3c2)cc1,i,i,39,i,i,i,78,i,
OCc1cc(Br)ccc1OCc1nc2ccccc2s1,i,i,38.0,i,i,i,i,i,
O=C1OC(c2ccc(F)cc2)=C/C1=C\c1ccc([N+](=O)[O-])o1,66,i,45,i,i,i,42,i,
COc1ccc(CNS(=O)(=O)c2cn(C)c(=O)n(C)c2=O)cc1,i,i,i,i,i,i,nt,nt,

# From PubChem BioAssay
